Tests used:
Kidney [1] = experiment: Biodistribution in mouse kidney at 4.8 MBq/140 uL, iv after 60 mins by gamma counting; assay type: ADME, organism-based; conditions: in vivo, 1 h
Procedure, shortened: (§1)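 Mice received the radioligand in saline by tail vein (4.8 MBq/140 μL, 40 pmol). Four mice per time point were killed by cervical dislocation at 1, 5, 15, 30 and 60 min. Tissues were removed quickly and counted in an autogamma counter. Data are decay-corrected % injected dose per gram of wet tissue, mean ± SE, n = 4.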

Kidney [2] = experiment: Biodistribution in mouse kidney at 4.8 MBq/140 uL, iv after 30 mins by gamma counting; assay type: ADME, organism-based; conditions: in vivo, 0.5 h; procedure, shortened: as §1
Cerebellum [3] = experiment: Drug uptake in Sprague-Dawley rat cerebellum at 17 MBq administered as bolus infusion by PET analysis in presence of JNJ16259685; assay type: ADME, organism-based; conditions: in vivo, iv
Blood [4] = experiment: Biodistribution in mouse blood at 4.8 MBq/140 uL, iv after 30 mins by gamma counting; assay type: ADME, organism-based; conditions: in vivo, 0.5 h; procedure, shortened: as §1
Liver [5] = experiment: Biodistribution in mouse liver at 4.8 MBq/140 uL, iv after 5 mins by gamma counting; assay type: ADME, organism-based; conditions: in vivo; procedure, shortened: as §1
Muscle tissue [6] = experiment: Biodistribution in mouse muscle at 4.8 MBq/140 uL, iv after 60 mins by gamma counting; assay type: ADME, organism-based; conditions: in vivo, 1 h
Procedure, shortened: (§2)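 [¹¹C]radioligand in saline (4.8 MBq/140 μL, 40 pmol) injected via tail vein; four mice per time point killed by cervical dislocation at 1, 5, 15, 30, 60 min. Tissues (small intestine including contents) removed, counted in autogamma counter, decay-corrected, expressed as % injected dose per gram wet tissue; mean SE, n = 4.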

Muscle tissue [7] = experiment: Biodistribution in mouse muscle at 4.8 MBq/140 uL, iv after 15 mins by gamma counting; assay type: ADME, organism-based; conditions: in vivo, 0.25 h; procedure, shortened: as §1
[8] = Ratio of drug uptake in striatum to pons of Sprague-Dawley rat at 16 MBq administered as bolus infusion; conditions: in vivo, iv
Striatum = experiment: Drug uptake in Sprague-Dawley rat striatum at 16 MBq administered as bolus infusion after 45 mins by PET analysis; assay type: ADME, organism-based; conditions: in vivo, iv, 0.75 h
Mus musculus [9] = experiment: Biodistribution in mouse small intestine at 4.8 MBq/140 uL, iv after 1 min by gamma counting; assay type: ADME, organism-based; conditions: in vivo; procedure, shortened: as §2
Muscle tissue [10] = experiment: Biodistribution in mouse muscle at 4.8 MBq/140 uL, iv after 30 mins by gamma counting; assay type: ADME, organism-based; conditions: in vivo, 0.5 h; procedure, shortened: as §1
Brain [11] = experiment: Drug uptake in mGluR1 knockout mouse brain at 17 MBq, iv up to 60 mins by PET analysis; assay type: ADME, organism-based; conditions: in vivo, 1 h
Kidney [12] = experiment: Biodistribution in mouse kidney at 4.8 MBq/140 uL, iv after 5 mins by gamma counting; assay type: ADME, organism-based; conditions: in vivo; procedure, shortened: as §1
Lung [13] = experiment: Biodistribution in mouse lung at 4.8 MBq/140 uL, iv after 60 mins by gamma counting; assay type: ADME, organism-based; conditions: in vivo, 1 h; procedure, shortened: as §1
Brain [14] = experiment: Biodistribution in mouse brain at 4.8 MBq/140 uL, iv after 1 min by gamma counting; assay type: ADME, organism-based; conditions: in vivo; procedure, shortened: as §1
Brain [15] = experiment: Biodistribution in mouse brain at 4.8 MBq/140 uL, iv after 5 mins by gamma counting; assay type: ADME, organism-based; conditions: in vivo; procedure, shortened: as §1
Brain [16] = experiment: Biodistribution in mouse brain at 4.8 MBq/140 uL, iv after 15 mins by gamma counting; assay type: ADME, organism-based; conditions: in vivo, 0.25 h; procedure, shortened: as §1
Blood [17] = experiment: Biodistribution in mouse blood at 4.8 MBq/140 uL, iv after 1 min by gamma counting; assay type: ADME, organism-based; conditions: in vivo; procedure, shortened: as §1
Blood [18] = experiment: Biodistribution in mouse blood at 4.8 MBq/140 uL, iv after 60 mins by gamma counting; assay type: ADME, organism-based; conditions: in vivo, 1 h; procedure, shortened: as §1
Mus musculus [19] = experiment: Biodistribution in mouse small intestine at 4.8 MBq/140 uL, iv after 5 mins by gamma counting; assay type: ADME, organism-based; conditions: in vivo; procedure, shortened: as §2
Thalamus [20] = experiment: Drug uptake in Sprague-Dawley rat thalamus at 17 MBq administered as bolus infusion by PET analysis in presence of JNJ16259685; assay type: ADME, organism-based; conditions: in vivo, iv
Liver [21] = experiment: Biodistribution in mouse liver at 4.8 MBq/140 uL, iv after 1 min by gamma counting; assay type: ADME, organism-based; conditions: in vivo; procedure, shortened: as §1
Mus musculus [22] = experiment: Biodistribution in mouse testis at 4.8 MBq/140 uL, iv after 1 min by gamma counting; assay type: ADME, organism-based; conditions: in vivo; procedure, shortened: as §2
Blood [23] = experiment: Biodistribution in mouse blood at 4.8 MBq/140 uL, iv after 5 mins by gamma counting; assay type: ADME, organism-based; conditions: in vivo; procedure, shortened: as §1
Mus musculus [24] = experiment: Biodistribution in mouse testis at 4.8 MBq/140 uL, iv after 5 mins by gamma counting; assay type: ADME, organism-based; conditions: in vivo; procedure, shortened: as §2
Lung [25] = experiment: Biodistribution in mouse lung at 4.8 MBq/140 uL, iv after 1 min by gamma counting; assay type: ADME, organism-based; conditions: in vivo; procedure, shortened: as §1
Liver [26] = experiment: Biodistribution in mouse liver at 4.8 MBq/140 uL, iv after 15 mins by gamma counting; assay type: ADME, organism-based; conditions: in vivo, 0.25 h; procedure, shortened: as §1
[27] = Metabolic stability in Sprague-Dawley rat brain assessed as compound remaining after 90 mins; assay type: ADME, tissue-based; conditions: read-out: Stability
Cerebellum [28] = experiment: Drug uptake in Sprague-Dawley rat cerebellum at 16 MBq administered as bolus infusion after 45 mins post injection by PET analysis; assay type: ADME, organism-based; conditions: in vivo, iv, 0.75 h
Mus musculus [29] = experiment: Biodistribution in mouse small intestine at 4.8 MBq/140 uL, iv after 60 mins by gamma counting; assay type: ADME, organism-based; conditions: in vivo, 1 h; procedure, shortened: as §2
Mus musculus [30] = experiment: Biodistribution in mouse testis at 4.8 MBq/140 uL, iv after 60 mins by gamma counting; assay type: ADME, organism-based; conditions: in vivo, 1 h; procedure, shortened: as §2
Mus musculus [31] = experiment: Biodistribution in mouse testis at 4.8 MBq/140 uL, iv after 30 mins by gamma counting; assay type: ADME, organism-based; conditions: in vivo, 0.5 h; procedure, shortened: as §2
Spleen [32] = experiment: Biodistribution in mouse spleen at 4.8 MBq/140 uL, iv after 1 min by gamma counting; assay type: ADME, organism-based; conditions: in vivo; procedure, shortened: as §2
Spleen [33] = experiment: Biodistribution in mouse spleen at 4.8 MBq/140 uL, iv after 60 mins by gamma counting; assay type: ADME, organism-based; conditions: in vivo, 1 h; procedure, shortened: as §2
Brain [34] = experiment: Biodistribution in mouse brain at 4.8 MBq/140 uL, iv after 60 mins by gamma counting; assay type: ADME, organism-based; conditions: in vivo, 1 h; procedure, shortened: as §1
Thalamus [35] = experiment: Drug uptake in Sprague-Dawley rat thalamus at 16 MBq administered as bolus infusion after 45 mins by PET analysis; assay type: ADME, organism-based; conditions: in vivo, iv, 0.75 h
Spleen [36] = experiment: Biodistribution in mouse spleen at 4.8 MBq/140 uL, iv after 30 mins by gamma counting; assay type: ADME, organism-based; conditions: in vivo, 0.5 h; procedure, shortened: as §2
Muscle tissue [37] = experiment: Biodistribution in mouse muscle at 4.8 MBq/140 uL, iv after 1 min by gamma counting; assay type: ADME, organism-based; conditions: in vivo; procedure, shortened: as §1
Thalamus [38] = experiment: Drug uptake in Sprague-Dawley rat thalamus at 16 MBq administered as bolus infusion after 90 mins by PET analysis; assay type: ADME, organism-based; conditions: in vivo, iv, 1.5 h
[39] = Ratio of drug uptake in thalamus to pons of Sprague-Dawley rat at 16 MBq administered as bolus infusion; conditions: in vivo, iv
Muscle tissue [40] = experiment: Biodistribution in mouse muscle at 4.8 MBq/140 uL, iv after 5 mins by gamma counting; assay type: ADME, organism-based; conditions: in vivo; procedure, shortened: as §2
Heart [41] = experiment: Biodistribution in mouse heart at 4.8 MBq/140 uL, iv after 30 mins by gamma counting; assay type: ADME, organism-based; conditions: in vivo, 0.5 h; procedure, shortened: as §1
Mus musculus [42] = experiment: Biodistribution in mouse small intestine at 4.8 MBq/140 uL, iv after 15 mins by gamma counting; assay type: ADME, organism-based; conditions: in vivo, 0.25 h; procedure, shortened: as §2
Heart [43] = experiment: Biodistribution in mouse heart at 4.8 MBq/140 uL, iv after 1 min by gamma counting; assay type: ADME, organism-based; conditions: in vivo; procedure, shortened: as §1
Lung [44] = experiment: Biodistribution in mouse lung at 4.8 MBq/140 uL, iv after 5 mins by gamma counting; assay type: ADME, organism-based; conditions: in vivo; procedure, shortened: as §1
Mus musculus [45] = experiment: Biodistribution in mouse small intestine at 4.8 MBq/140 uL, iv after 30 mins by gamma counting; assay type: ADME, organism-based; conditions: in vivo, 0.5 h; procedure, shortened: as §2

Drug uptake (Kidney [1]): 2.92 % ID/g
Drug uptake (Kidney [2]): 3.32 % ID/g
Drug uptake (Cerebellum [3]): Not Active
Drug uptake (Blood [4]): 0.67 % ID/g
Drug uptake (Liver [5]): 8.34 % ID/g
Drug uptake (Muscle tissue [6]): 0.52 % ID/g
Drug uptake (Muscle tissue [7]): 0.95 % ID/g
Ratio [8]: 4.32
Drug uptake (Striatum): Active
Drug uptake (Mus musculus [9]): 3.65 % ID/g
Drug uptake (Muscle tissue [10]): 0.64 % ID/g
Drug uptake (Brain [11]): Not Active
Drug uptake (Kidney [12]): 5.64 % ID/g
Drug uptake (Lung [13]): 1.57 % ID/g
Drug uptake (Brain [14]): 3.1 % ID/g
Drug uptake (Brain [15]): 3.21 % ID/g
Drug uptake (Brain [16]): 3.14 % ID/g
Drug uptake (Blood [17]): 3.79 % ID/g
Drug uptake (Blood [18]): 0.64 % ID/g
Drug uptake (Mus musculus [19]): 4.55 % ID/g
Drug uptake (Thalamus [20]): Not Active
Drug uptake (Liver [21]): 8.16 % ID/g
Drug uptake (Mus musculus [22]): 0.72 % ID/g
Drug uptake (Blood [23]): 1.95 % ID/g
Drug uptake (Mus musculus [24]): 0.83 % ID/g
Drug uptake (Lung [25]): 5.17 % ID/g
Drug uptake (Liver [26]): 5.57 % ID/g
remaining at 1.5 h [27]: > 80%
Drug uptake (Cerebellum [28]): Active
Drug uptake (Mus musculus [29]): 3.97 % ID/g
Drug uptake (Mus musculus [30]): 0.33 % ID/g
Drug uptake (Mus musculus [31]): 0.38 % ID/g
Drug uptake (Spleen [32]): 1.97 % ID/g
Drug uptake (Spleen [33]): 2.36 % ID/g
Drug uptake (Brain [34]): 1.85 % ID/g
Drug uptake (Thalamus [35]): Active
Drug uptake (Spleen [36]): 2.14 % ID/g
Drug uptake (Muscle tissue [37]): 2.04 % ID/g
Drug uptake (Thalamus [38]): 80%
Ratio [39]: 5.05
Drug uptake (Muscle tissue [40]): 1.22 % ID/g
Drug uptake (Heart [41]): 0.91 % ID/g
Drug uptake (Mus musculus [42]): 4.98 % ID/g
Drug uptake (Heart [43]): 4.63 % ID/g
Drug uptake (Lung [44]): 2.9 % ID/g
Drug uptake (Mus musculus [45]): 4.07 % ID/g
Compound: CC(C)Nc1cc(-c2csc(N(C)C(=O)c3ccc(O[11CH3])cc3)n2)ncn1
